From ChEMBL document CHEMBL1255517, “CD4 mimics targeting the HIV entry mechanism and their hybrid molecules with a CXCR4 antagonist” (Bioorg Med Chem Lett, 2010)

Assays:
PM1 = assay: Inhibition of CD4-induced monoclonal antibody 4C11 binding to HIV1 JR-FL infected in human PM1 cells expressing CCR5 at 100 uM after 15 mins by FACS analysis (reference value: 27.60)
[1] = test system: Human immunodeficiency virus 1; assay: Antiviral activity against HIV1 3B infected in human PM1 cells expressing CCR5 assessed as protection against virus-induced cytopathogenicity by MTT assay; assay type: functional, organism-based; conditions: Human immunodeficiency virus 1, 3B
Outline: (§1)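 Cells were PM1/CCR5 infected with HIV-1, with viability read by MTT. IC50 is the compound concentration giving 50% protection against virus-induced cytopathogenicity. Values are means with standard deviation from at least three independent experiments.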

[2] = Cytotoxicity against human PM1 cells expressing CCR5 by MTT assay; assay type: cell-based
Outline: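 Mock-infected PM1/CCR5 cells were exposed to compound, with viability read by MTT. CC50 is the concentration that reduces viability by 50%. Values are means with standard deviation from at least three independent experiments.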

[3] = test system: Human immunodeficiency virus 1; assay: Antiviral activity against HIV1 isolate 89.6 infected in human PM1 cells expressing CCR5 assessed as protection against virus-induced cytopathogenicity by MTT assay; assay type: functional, organism-based; conditions: Human immunodeficiency virus 1, isolate 89.6, PM1
Outline: as §1

[4] = test system: Human immunodeficiency virus 1; assay: Antiviral activity against HIV1 3B infected in human MT2 cells assessed as protection against virus-induced cytopathogenicity by MTT assay; assay type: functional, organism-based
[5] = test system: Human immunodeficiency virus 1; assay: Antiviral activity against HIV1 MNA infected in human PM1 cells expressing CCR5 assessed as protection against virus-induced cytopathogenicity by MTT assay; assay type: functional, organism-based; conditions: Human immunodeficiency virus 1, MNA
Outline: as §1

[6] = Selectivity index, ratio of CC50 for human PM1 cells expressing CCR5 to IC50 for HIV1 MNA; assay type: functional
[7] = Cytotoxicity against human MT2 cells by MTT assay; assay type: cell-based
[8] = target: C-X-C chemokine receptor type 4 (Homo sapiens, UniProt P61073); assay: Displacement of [125I]-SDF-1-alpha from CXCR4 expressed in CHO cells; assay type: cell-based
C-X-C chemokine receptor type 4, sequence (P61073 whole entry): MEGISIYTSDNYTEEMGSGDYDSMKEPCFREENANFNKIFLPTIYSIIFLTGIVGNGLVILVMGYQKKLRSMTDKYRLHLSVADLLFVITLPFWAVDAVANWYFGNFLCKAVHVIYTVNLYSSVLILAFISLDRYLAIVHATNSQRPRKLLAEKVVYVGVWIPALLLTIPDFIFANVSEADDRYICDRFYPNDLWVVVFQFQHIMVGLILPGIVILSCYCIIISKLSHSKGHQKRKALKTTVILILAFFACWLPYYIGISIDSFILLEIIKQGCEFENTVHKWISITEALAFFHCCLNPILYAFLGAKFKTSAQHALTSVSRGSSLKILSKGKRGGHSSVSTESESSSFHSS

[9] = test system: Human immunodeficiency virus 1; assay: Antiviral activity against HIV1 MTA infected in human PM1 cells expressing CCR5 assessed as protection against virus-induced cytopathogenicity by MTT assay; assay type: functional, organism-based; conditions: Human immunodeficiency virus 1, MTA
Outline: as §1

[10] = Selectivity index, ratio of CC50 for human MT-2 cells to IC50 for HIV1 IIIB
[11] = Human immunodeficiency virus 1, 3B, MT2

**Q.** With `O=C(O)CCC(=O)N1CCC(NC(=O)C(=O)Nc2ccc(Cl)cc2)CC1` as the molecule, how does the RFU (PM1) read?
**A.** 26.1

**Q.** And the IC50 [1]?
**A.** > 100 µM

**Q.** What about the CC50 [2] of the same molecule?
**A.** > 300 µM

**Q.** What about the IC50 [3] of the same molecule?
**A.** > 100 µM

**Q.** With `CC1(C)CC(NC(=O)C(=O)Nc2ccc(Cl)cc2)CC(C)(C)N1` as the molecule, how does the RFU (PM1) read?
**A.** 18.4

**Q.** What about the IC50 [4, 11] of the same molecule?
**A.** 2.1 µM

**Q.** What about the IC50 [1] of the same molecule?
**A.** 8 µM

**Q.** And the IC50 [5]?
**A.** 12 µM

**Q.** What about the CC50 [2] of the same molecule?
**A.** 110 µM

**Q.** And the “Selectivity Index” value [6]?
**A.** 19.2

**Q.** And the IC50 [3]?
**A.** 10 µM

**Q.** What does the source list for `N=C(N)NCCC[C@H](NC(=O)[C@@H]1CSSC[C@H](NC(=O)[C@H](Cc2ccc3ccccc3c2)NC(=O)[C@H](CCCNC(=N)N)NC(=O)[C@H](CCCNC(=N)N)NC(=O)c2ccc(F)cc2)C(=O)N[C@@H](Cc2ccc(O)cc2)C(=O)N[C@@H](CCCNC(N)=O)C(=O)N[C@@H](CCCNC(=N)N)C(=O)N[C@H](CCCCNC(=O)CCC(=O)NCCCCN2CCC(NC(=O)C(=O)Nc3ccc(Cl)cc3)CC2)C(=O)N2CCC[C@H]2C(=O)N[C@@H](Cc2ccc(O)cc2)C(=O)N[C@@H](CCCNC(=N)N)C(=O)N[C@@H](CCCNC(N)=O)C(=O)N1)C(N)=O` [listing 1 of 2 here]?
**A.** CC50 [7]: 8.6 µM; EC50 [8]: 0.0044 µM; IC50 [4, 11]: 0.0509 µM

**Q.** With `CC(C)C(=O)N1CCC(NC(=O)C(=O)Nc2ccc(Cl)cc2)CC1` as the molecule, how does the RFU (PM1) read?
**A.** 8.27

**Q.** And the IC50 [1]?
**A.** > 100 µM

**Q.** And the CC50 [2]?
**A.** 45 µM

**Q.** For `O=C(Nc1ccc(Cl)cc1)C(=O)NC1CCNCC1`, which RFU (PM1) is on record?
**A.** 49.9

**Q.** And the IC50 [5]?
**A.** 8 µM

**Q.** What about the CC50 [2] of the same molecule?
**A.** 100 µM

**Q.** With `Cc1cn([C@H]2C[C@H](N=[N+]=[N-])[C@@H](CO)O2)c(=O)[nH]c1=O` [ZIDOVUDINE] as the molecule, how does the IC50 [4, 11] read?
**A.** 0.0493 µM

**Q.** For `CC(C)CN1CCC(NC(=O)C(=O)Nc2ccc(Cl)cc2)CC1`, which RFU (PM1) is on record?
**A.** 15.1

**Q.** And the IC50 [1]?
**A.** > 100 µM

**Q.** What about the CC50 [2] of the same molecule?
**A.** > 300 µM

**Q.** And the IC50 [9]?
**A.** 28 µM

**Q.** For `N=C(N)NCCC[C@H](NC(=O)[C@@H]1CSSC[C@H](NC(=O)[C@H](Cc2ccc3ccccc3c2)NC(=O)[C@H](CCCNC(=N)N)NC(=O)[C@H](CCCNC(=N)N)NC(=O)c2ccc(F)cc2)C(=O)N[C@@H](Cc2ccc(O)cc2)C(=O)N[C@@H](CCCNC(N)=O)C(=O)N[C@@H](CCCNC(=N)N)C(=O)N[C@H](CCCCNC(=O)CCC(=O)NCCCCN2CCC(NC(=O)C(=O)Nc3ccc(Cl)cc3)CC2)C(=O)N2CCC[C@H]2C(=O)N[C@@H](Cc2ccc(O)cc2)C(=O)N[C@@H](CCCNC(=N)N)C(=O)N[C@@H](CCCNC(N)=O)C(=O)N1)C(N)=O` [listing 2 of 2 here], which “Selectivity Index” value [10] is on record?
**A.** 169

**Q.** With `CC1(C)CC(NC(=O)C(=O)Nc2ccc(Br)cc2)CC(C)(C)N1` as the molecule, how does the CC50 [2] read?
**A.** 93 µM

**Q.** Which “Selectivity Index” value [10] does the source give for `NC(=O)NCCC[C@@H]1NC(=O)[C@H](CCCN=C(N)N)NC(=O)[C@H](Cc2ccc(O)cc2)NC(=O)[C@@H]2CCCN2C(=O)[C@@H](CCCCNC(=O)CCC(=O)NCCCCCCN2CCC(NC(=O)C(=O)Nc3ccc(Cl)cc3)CC2)NC(=O)[C@H](CCCN=C(N)N)NC(=O)[C@H](CCCNC(N)=O)NC(=O)[C@H](Cc2ccc(O)cc2)NC(=O)[C@@H](NC(=O)[C@H](Cc2ccc3ccccc3c2)NC(=O)[C@H](CCCN=C(N)N)NC(=O)[C@H](CCCN=C(N)N)NC(=O)c2ccc(F)cc2)CSSC[C@@H](C(=O)N[C@@H](CCCN=C(N)N)C(N)=O)NC1=O` [listing 1 of 2 here] here?
**A.** 219

**Q.** For `O=C(O)CN1CCC(NC(=O)C(=O)Nc2ccc(Cl)cc2)CC1`, which RFU (PM1) is on record?
**A.** 11.9

**Q.** And the IC50 [1]?
**A.** > 100 µM

**Q.** And the CC50 [2]?
**A.** 260 µM

**Q.** For `Cc1ccc(NC(=O)C(=O)NC2CCNCC2)cc1`, which RFU (PM1) is on record?
**A.** 46

**Q.** And the IC50 [5]?
**A.** 20 µM

**Q.** And the CC50 [2]?
**A.** 190 µM

**Q.** For `CN1CCC(NC(=O)C(=O)Nc2ccc(Cl)cc2)CC1`, which RFU (PM1) is on record?
**A.** 33.6

**Q.** And the IC50 [1]?
**A.** 67 µM

**Q.** And the CC50 [2]?
**A.** > 300 µM

**Q.** And the IC50 [3]?
**A.** > 100 µM

**Q.** With `O=C(Nc1ccc(Br)cc1)C(=O)NC1CCNCC1` as the molecule, how does the RFU (PM1) read?
**A.** 52.3

**Q.** And the IC50 [5]?
**A.** 6 µM

**Q.** And the CC50 [2]?
**A.** 50 µM

**Q.** Which RFU (PM1) does the source give for `Cc1ccc(NC(=O)C(=O)NC2CC(C)(C)NC(C)(C)C2)cc1` here?
**A.** 8.66

**Q.** What about the IC50 [5] of the same molecule?
**A.** 15 µM

**Q.** What about the CC50 [2] of the same molecule?
**A.** 210 µM

**Q.** What does the source list for `N=C(N)NCCC[C@H](NC(=O)[C@@H]1CSSC[C@H](NC(=O)[C@H](Cc2ccc3ccccc3c2)NC(=O)[C@H](CCCNC(=N)N)NC(=O)[C@H](CCCNC(=N)N)NC(=O)c2ccc(F)cc2)C(=O)N[C@@H](Cc2ccc(O)cc2)C(=O)N[C@@H](CCCNC(N)=O)C(=O)N[C@@H](CCCNC(=N)N)C(=O)N[C@H](CCCCNC(=O)CCC(=O)NCCCCCCCCN2CCC(NC(=O)C(=O)Nc3ccc(Cl)cc3)CC2)C(=O)N2CCC[C@H]2C(=O)N[C@@H](Cc2ccc(O)cc2)C(=O)N[C@@H](CCCNC(=N)N)C(=O)N[C@@H](CCCNC(N)=O)C(=O)N1)C(N)=O` [listing 1 of 2 here]?
**A.** CC50 [7]: 8.6 µM; EC50 [8]: 0.0071 µM; IC50 ([4]; mt2): 0.0353 µM

**Q.** Which results are given for `CC(=O)N1CCC(NC(=O)C(=O)Nc2ccc(Cl)cc2)CC1`?
**A.** RFU (PM1): 29.1; IC50 [1]: > 100 µM; CC50 [2]: > 300 µM; IC50 [3]: > 100 µM

**Q.** For `NC(=O)NCCC[C@@H]1NC(=O)[C@H](CCCN=C(N)N)NC(=O)[C@H](Cc2ccc(O)cc2)NC(=O)[C@@H]2CCCN2C(=O)[C@@H](CCCCNC(=O)CCC(=O)NCCCCCCN2CCC(NC(=O)C(=O)Nc3ccc(Cl)cc3)CC2)NC(=O)[C@H](CCCN=C(N)N)NC(=O)[C@H](CCCNC(N)=O)NC(=O)[C@H](Cc2ccc(O)cc2)NC(=O)[C@@H](NC(=O)[C@H](Cc2ccc3ccccc3c2)NC(=O)[C@H](CCCN=C(N)N)NC(=O)[C@H](CCCN=C(N)N)NC(=O)c2ccc(F)cc2)CSSC[C@@H](C(=O)N[C@@H](CCCN=C(N)N)C(N)=O)NC1=O` [listing 2 of 2 here], which CC50 [7] is on record?
**A.** 8 µM

**Q.** What about the EC50 [8] of the same molecule?
**A.** 0.0187 µM

**Q.** What about the IC50 [4, 11] of the same molecule?
**A.** 0.0365 µM

**Q.** Which “Selectivity Index” value [10] does the source give for `N=C(N)NCCC[C@H](NC(=O)[C@@H]1CSSC[C@H](NC(=O)[C@H](Cc2ccc3ccccc3c2)NC(=O)[C@H](CCCNC(=N)N)NC(=O)[C@H](CCCNC(=N)N)NC(=O)c2ccc(F)cc2)C(=O)N[C@@H](Cc2ccc(O)cc2)C(=O)N[C@@H](CCCNC(N)=O)C(=O)N[C@@H](CCCNC(=N)N)C(=O)N[C@H](CCCCNC(=O)CCC(=O)NCCCCCCCCN2CCC(NC(=O)C(=O)Nc3ccc(Cl)cc3)CC2)C(=O)N2CCC[C@H]2C(=O)N[C@@H](Cc2ccc(O)cc2)C(=O)N[C@@H](CCCNC(=N)N)C(=O)N[C@@H](CCCNC(N)=O)C(=O)N1)C(N)=O` [listing 2 of 2 here] here?
**A.** 244
